Results on two molecules are retold here after paper PMC6267549 (Clinical Pharmacokinetics, 2018).

The format of data set [1] is in vivo, human. The note with it: once-daily oral semaglutide, not characterised in the trial. The procedure, abridged:
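Ten once-daily oral doses given, 5 mg for 5 days then 10 mg for 5 days, fasted. Plasma sampled pre-dose and to 504 h after the last dose, K3EDTA, stored at -20 °C. Semaglutide measured by LC-MS/MS after protein precipitation (0.729-60.8 nmol/L, 1/concentration² weighting). t½ = ln(2)/λz, with λz from log-linear regression on the terminal phase.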

The nature of data set [2]: Semaglutide and SNAC urine bioanalysis / renal clearance. The data set is classed as in vivo, human. The note with it: for CLR: based on 0–36 h after the tenth dosing, geometric mean (CV). In outline:
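Urine collected pre-dose day 1 and fractionated over set intervals on days 10–11 after the tenth dose, then stored at -20 °C. 1% Triton X-100 added, 1 part per 9 parts urine. Semaglutide and SNAC quantified by the plasma LC-MS/MS methods with ranges corrected by 1.111. Renal clearance derived over 0–36 h after the tenth dose.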

Data set [3] in a line: Effect of haemodialysis on semaglutide and SNAC exposure in subjects with ESRD. The format is in vivo, human. The procedure, abridged: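 ESRD subjects on haemodialysis three times weekly, started right after dosing (blood flow 500-600 mL/min, ultrafiltration 0-23 mL/min, low- or high-flux membranes). Semaglutide: observed AUC 144–148 h during day-16 dialysis divided by predicted AUC, with λz taken from inter-dialysis plasma levels at 76, 96, 120 and 144 h. SNAC: AUC4 on dialysis day 9 vs non-dialysis day 10, compared by log-scale linear model (dialysis, subject fixed).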

The conditions of data set [4]: subcutaneous administration; humans; cited from earlier work.
For data set [5] the following is noted: subcutaneous administration; rats; cited from earlier work.
For data set [6] the following is noted: subcutaneous administration; monkeys; cited from earlier work.
A short description of data set [7]: SNAC plasma pharmacokinetics after ten once-daily doses of oral semaglutide. The format is in vivo, human. The following applies: for tmax,Day10: median (minimum, maximum). In outline: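 Oral tablets (300 mg SNAC) given once daily, 5 mg semaglutide days 1–5 then 10 mg days 6–10, with 120 mL water after >6 h fast and no intake for 30 min after. K3EDTA plasma sampled, including extra points within 24 h after last dose, stored at -20 °C. SNAC measured by LC-MS/MS after in-line solid-phase preparation against an analogue IS (5.00-2000 ng/mL, fivefold dilution above). AUC24 by linear trapezoid; Cmax and tmax observed.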

[8] abbreviates: mild renal impairment vs normal renal function.
The mark [9] stands for this setting: moderate renal impairment vs normal renal function.
Setting [10] is: severe renal impairment vs normal renal function.

Molecules are shown by their SMILES. “Also recorded” adds a separate entry of the source. Read-outs that look alike come from different tables or passages of the source.

As to `CC[C@H](C)[C@H](NC(=O)[C@H](Cc1ccccc1)NC(=O)[C@H](CCC(=O)O)NC(=O)[C@H](CCCCNC(=O)COCCOCCNC(=O)COCCOCCNC(=O)CC[C@H](NC(=O)CCCCCCCCCCCCCCCCC(=O)O)C(=O)O)NC(=O)[C@H](C)NC(=O)[C@H](C)NC(=O)[C@H](CCC(N)=O)NC(=O)CNC(=O)[C@H](CCC(=O)O)NC(=O)[C@H](CC(C)C)NC(=O)[C@H](Cc1ccc(O)cc1)NC(=O)[C@H](CO)NC(=O)[C@H](CO)NC(=O)[C@@H](NC(=O)[C@H](CC(=O)O)NC(=O)[C@H](CO)NC(=O)[C@@H](NC(=O)[C@H](Cc1ccccc1)NC(=O)[C@@H](NC(=O)CNC(=O)[C@H](CCC(=O)O)NC(=O)C(C)(C)NC(=O)[C@@H](N)Cc1cnc[nH]1)[C@@H](C)O)[C@@H](C)O)C(C)C)C(=O)N[C@@H](C)C(=O)N[C@@H](Cc1c[nH]c2ccccc12)C(=O)N[C@@H](CC(C)C)C(=O)N[C@H](C(=O)N[C@@H](CCCNC(=N)N)C(=O)NCC(=O)N[C@@H](CCCNC(=N)N)C(=O)NCC(=O)O)C(C)C` [semaglutide], in data set [1], the “time to reach steady state (predicted)” value is 4–5 weeks. Besides, the detection in urine entry in data set [2] (urine samples days 10–11, except one subject in the ESRD group) is reported as “not detected in urine; also recorded: not generally detected”. Moreover, in data set [3] (observed during haemodialysis (day 16) over predicted), the “AUC144–148 h,dial/AUC144–148 h,pred (estimated ratio)” value is recorded as 0.97. Moreover, the “intact semaglutide in urine, of the administered dose” value in data set [4] is reported as 3.1%; in data set [5], “less than 1%”. Moreover, the “intact semaglutide in urine” value in data set [6] is on record as “not detected”.
In the case of `O=C([O-])CCCCCCCNC(=O)c1ccccc1O.[Na+]` [SNAC, sodium N-(8-[2-hydroxybenzoyl]amino) caprylate], the “AUC24,Day10” value in data set [7] (ESRD (n = 11), after tenth dose, geometric mean (CV)) was 1471.4 (27.0) nmol·h/L; in data set [7] (mild renal impairment (n = 12), after tenth dose, geometric mean (CV)), 1311.6 (31.5) nmol·h/L; in data set [7] (moderate renal impairment (n = 12), after tenth dose, geometric mean (CV)), 1335.9 (34.6) nmol·h/L; in data set [7] (normal renal function (n = 24), after tenth dose, geometric mean (CV)), 1028.8 (29.2) nmol·h/L; in data set [7] (severe renal impairment (n = 12), after tenth dose, geometric mean (CV)) it was 1522.8 (31.8) nmol·h/L. In addition, the “tmax,Day10” value in data set [7] (ESRD (n = 11), after tenth dose) is 0.83 (0.17, 5.00) h; in data set [7] (mild renal impairment (n = 12), after tenth dose), 0.58 (0.33, 2.50) h; in data set [7] (moderate renal impairment (n = 12), after tenth dose), 0.67 (0.33, 6.00) h; in data set [7] (normal renal function (n = 24), after tenth dose), 0.75 (0.33, 3.00) h; in data set [7] (severe renal impairment (n = 12), after tenth dose), 0.67 (0.17, 1.00) h. For the same molecule, the “estimated ratio Cmax,Day10” value in data set [7] (ESRD vs normal renal function) is 0.79; in data set [7] (setting [8]), 0.94; in data set [7] (setting [9]), 0.70; in data set [7] (setting [10]) it was 1.06. Also, the “estimated ratio of the AUC24,Day10” value in data set [7] (ESRD vs normal renal function) was 1.32; in data set [7] (setting [8]), 1.19; in data set [7] (setting [9]) it was 1.30; in data set [7] (setting [10]), 1.49. In addition, the Cmax (as a rule, the peak of the concentration-time curve) in data set [7] (read-out: Cmax,Day10, ESRD (n = 11), after tenth dose, geometric mean (CV)) stood at 936 nM. The CLR in data set [2] (ESRD (n = 11)) is 0.01 (508.51) L/h; in data set [2] (mild renal impairment (n = 12)), 0.08 (87.88) L/h; in data set [2] (moderate renal impairment (n = 12)), 0.09 (92.63) L/h; in data set [2] (normal renal function (n = 24)) it was 0.06 (104.33) L/h; in data set [2] (severe renal impairment (n = 12)), 0.04 (98.22) L/h. Further, the “estimated ratio of AUC4 on day 9 during haemodialysis to AUC4 on day 10” value in data set [3] (haemodialysis vs no haemodialysis) is 0.95.
